Measurements gathered from unrelated publications.
Compare with care: the assays were run in different laboratories.
Organism: Plasmodium falciparum
Effect on: parasite growth

O=C(Nc1c(F)cccc1C(=O)O)c1cccc(-c2ccccc2)c1 — IC50 (resazurin; NF54; 48 h; gametocyte): > 10000 nM
CCOc1ccc(-c2nc(CNCCc3ccc(F)cc3)cs2)cc1 — IC50 (SYBR Green; blood stage): 17100 nM
Clc1ccc2c(c1)nc(NCc1ccccn1)n2Cc1ccccc1 — IC50 (NF54; blood stage): > 10000 nM
Oc1cccc(C(Nc2nccs2)c2ccc3cccnc3c2O)c1 (stereo not shown) — IC50 (SYBR Green; blood stage): 1200 nM
O=C(Nc1ccnc(C(F)(F)F)c1)Nc1cccc2c1OC(F)(F)O2 — IC50 (NF54; blood stage): 700 nM
C/C=C/C=C/C=C/c1c(O)cc(CC=C(C)C)c(O)c1C=O — IC50 (W2; 72 h; drug-resistant strain, blood stage): 1.1 µg/mL
COc1cc(C)c(-c2ccc(O)c3c2C[C@@H](C)N[C@@H]3C)c2cccc(O)c12 (single isomer, unassigned) — IC50 (SYBR Green; NF54; blood stage): 38.4 nM
C[C@H]1[C@@H](O)O[C@@H]2O[C@@]3(C)CC[C@H]4[C@H](C)CC[C@@H]1[C@@]24OO3 — IC50 (3D7; 24 h; blood stage): 25.2 nM
FC(F)(F)c1ccc2c(c1)nc(N1CCNCC1)n2Cc1ccccc1 — IC50 (NF54; blood stage): 310 nM
Clc1ccc2c(N3CCN(CCCN4CCN(c5ccnc6cc(Cl)ccc56)CC4)CC3)ccnc2c1 — IC50 (blood stage): 25.8 nM
C[C@@]12CC[C@@H](O)[C@]3(C)C4=CC(=O)OCC4=C[C@@H](OC1=O)C23 (stereo partly shown) — IC50 (W2; 72 h; drug-resistant strain, blood stage): 0.67 µg/mL
COC1=CC(c2ccc[nH]2)=NC1=Cc1ccc(CCCCCCCCCCCO)[nH]1 — IC50 (D6; blood stage): 59 nM
O=C(Nc1cc(F)ccc1C(=O)O)c1ccc(-c2ccccc2)cc1 — IC50 (NF54; 48 h; blood stage): > 10000 nM
c1ccc(Cn2c(N3CCNCC3)nc3cc(-c4cc[nH]n4)ccc32)cc1 — IC50 (NF54; blood stage): > 10000 nM
O=C(Nc1ccccc1C(=O)O)c1ccc(-c2ccc(F)cc2)cc1 — IC50 (resazurin; NF54; 48 h; gametocyte): > 10000 nM
CS(=O)(=O)c1ccc2c(c1)nc(C1CCNCC1)n2Cc1ccccc1 — IC50 (NF54; blood stage): > 10000 nM
C#CCCCCCCCCC=CCC(O)CC(O)CO (stereo not shown) — IC50 (W2; drug-resistant strain, blood stage): > 47.6 µg/mL
COC(=O)c1cccc(-c2nc3c(N4CCC(N5CCN(C)CC5)CC4)nccc3[nH]2)c1 — IC50 (NF54; blood stage): < 100 nM
O=C(O)c1cc(-c2ccc(Br)cc2)nc2ccc(Cl)cc12 — IC50 (SYBR Green; blood stage): 60000 nM
Clc1ccc2c(nc(N3CCNCC3)n2Cc2ccccc2)c1-c1ccncc1 — IC50 (NF54; blood stage): 2170 nM
CCN(CC)CCCC(C)Nc1ccnc2cc(Cl)ccc12 (stereo not shown) — IC50 (D6; 72 h; blood stage): 0.01 µg/mL
COc1cc(NC(C)CCCNC(=O)c2cccc(C(=O)NCCCC(C)Nc3cc(OC)cc4cccnc34)n2)c2ncccc2c1.Cl (stereo not shown) — IC50 (D6; blood stage): 2.2 µg/mL
Cc1cccc(C(=O)O)c1NC(=O)c1ccc(-c2ccccc2)cc1 — IC50 (resazurin; NF54; 48 h; gametocyte): 1140 nM
COc1nc2ccc(Br)cc2cc1[C@@H](c1ccccc1)[C@@](O)(CCN(C)C)c1cccc2ccccc12 — IC50 (SYBR Green; blood stage): 1090 nM
O=C(O)c1ccc(F)cc1NC(=O)c1ccccc1-c1ccccc1 — IC50 (resazurin; NF54; 48 h; gametocyte): > 10000 nM
COc1cccc2c(=O)c(C)c(-c3ccc(Cc4ccc(OC(F)(F)F)cc4)cc3)[nH]c12 — IC50 (3D7; blood stage): > 350 nM
NC(N)=Nc1ccc(-c2ccc(-c3ccc(N=C(N)N)c(Cl)c3)o2)cc1Cl — IC50 (SYBR Green; blood stage): 249 nM
C#CCCCCCCCCCCCC(O)CC(O)CO (stereo not shown) — IC50 (W2; drug-resistant strain, blood stage): 32.5 µg/mL
CN1CCC(NCc2cccc(-c3ccc(S(=O)(=O)NCc4ccccc4)cc3)c2)CC1 — IC50 (SYBR Green; blood stage): 593 nM
CCCCCCCCCCCCCC(O)CC(O)CO (stereo not shown) — IC50 (W2; drug-resistant strain, blood stage): 40.8 µg/mL
Fc1ccc(-c2nc3c(N4CCCN(CC5CC5)CC4)nccc3[nH]2)cc1F — IC50 (NF54; blood stage): 20 nM
CC(=O)Nc1ccc(-c2ccc3ncc4c(c3c2)n(-c2cccc(C(F)(F)F)c2)c(=O)n4C)cn1 — IC50 (resazurin; 3D7; gametocyte): < 100 nM
CCc1ccc(C2=NC(=Cc3ccc(CCCCCCCCCC(C)O)[nH]3)C(OC)=C2)[nH]1 (stereo not shown) — IC50 (D6; blood stage): 17 nM
C=CCCCCCCCCCCCC(O)CC(O)CO (stereo not shown) — IC50 (D6; blood stage): 29.7 µg/mL
COC1=CC(c2cccn2C)=NC1=Cc1ccc(CCCCCCCCCC(C)O)[nH]1 (stereo not shown) — IC50 (D6; blood stage): 2330 nM
FC(F)(F)c1ccc(CNCCNc2nc3cc(Cl)ccc3n2Cc2ccccc2)cc1 — IC50 (NF54; blood stage): 2780 nM
COc1cccc(N2CCN(C3=Nc4c(F)cccc4[C@H](CC(=O)O)N3c3cc(C(F)(F)F)ccc3OC)CC2)c1 — IC50 (SYBR Green; blood stage): 9950 nM
Clc1ccc2c(c1)nc(NCCNCc1ccncc1)n2Cc1ccccc1 — IC50 (NF54; blood stage): 2280 nM
N=C(N)c1ccc(OCCCCCOc2ccc(C(=N)N)cc2)cc1 — IC50 (SYBR Green; blood stage): 5.6 nM
CCN(CC)CCCC(C)Nc1ccnc2cc(Cl)ccc12 (stereo not shown) — IC50: 201 nM
